# Screening results as filed in PubChem.
# MLLE-PAM2 inh: inhibitors of PABP1 MLLE–PAM2 peptide binding, primary screen, biochemical, fluorescence polarization, FITC-PAM2, GST-MLLE. inhibition, % at 20 µM. actives 0.36% (n = 360,000). AID 588489, 2011; in the data active means inhibition above about 35%, passing the limit was not always enough;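 further: plate controls were DMSO wells with GST-MLLE for no effect and wells lacking GST-MLLE protein for full effect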
# Target sequence (P11940 whole entry, looked up): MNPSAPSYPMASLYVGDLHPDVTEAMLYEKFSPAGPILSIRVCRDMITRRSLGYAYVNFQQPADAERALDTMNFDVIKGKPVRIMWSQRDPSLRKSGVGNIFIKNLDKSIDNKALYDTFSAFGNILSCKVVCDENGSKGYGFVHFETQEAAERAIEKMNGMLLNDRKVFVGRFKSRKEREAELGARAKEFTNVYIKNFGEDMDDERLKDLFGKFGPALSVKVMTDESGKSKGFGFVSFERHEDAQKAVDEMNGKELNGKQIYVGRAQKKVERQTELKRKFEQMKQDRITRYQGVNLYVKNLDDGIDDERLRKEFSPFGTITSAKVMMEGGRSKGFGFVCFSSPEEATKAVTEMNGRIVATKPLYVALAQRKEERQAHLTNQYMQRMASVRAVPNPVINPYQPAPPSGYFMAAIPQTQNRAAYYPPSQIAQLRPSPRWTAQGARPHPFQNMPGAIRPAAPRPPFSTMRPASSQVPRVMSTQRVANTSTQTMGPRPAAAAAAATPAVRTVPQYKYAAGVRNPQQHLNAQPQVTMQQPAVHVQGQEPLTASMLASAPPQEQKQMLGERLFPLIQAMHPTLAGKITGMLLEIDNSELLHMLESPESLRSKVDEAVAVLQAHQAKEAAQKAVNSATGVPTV
# SKN-1 inh: suppressors of acrylamide-induced Pgst-4::GFP reporter in worms, primary screen, SKN-1 inhibitor project, whole organism, uHTS, GFP/RFP fluorescence ratio, strain VP596; C. elegans VP596 Pgst-4::GFP/RFP ratio, 24 h; inhibition, % at 21.8 µM; actives 0.49% (n = 360,000); AID 624304, 2012;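 active means interference check ratio from 0.5 to 1.5 plus GFP to RFP signal ratio inhibition reaching or exceeding a fixed threshold, cut at about 30% in these data, passing the limit was not always enough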
# eIF4H inh: human eIF4H binding inhibitors, primary screen, translation initiation inhibitor project, biochemical, uHTS, fluorescence polarization. Eukaryotic translation initiation factor 4H (Homo sapiens), Q15056. eIF4H fluorescence polarization binding assay. inhibition, % at 35 µM. actives 0.94% (n = 290,000). AID 2012, 2009;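 further: calls also rest on retests at 20 µM and on dose response follow-up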
# PABP FP inh: PABP poly(A) RNA binding inhibitors, primary screen, biochemical, fluorescence polarization, uHTS. AID 2014, 2009. inhibition, % at 35 µM. actives 1% (n = 290,000);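 further: calls also rest on retests at 20 µM and on dose response follow-up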
# MT1-MMP act inh: blockers of MT1-MMP proenzyme processing, primary screen, HT1080 RFP-PRO-GFP cells, GFP/RFP fluorescence. Matrix metalloproteinase-14 (Homo sapiens), P50281. GFP/RFP ratio fluorescence, overnight; percent of plate control window, DMSO zero. GFP/RFP ratio change, % at 20 µM. actives 0.061% (n = 360,000). AID 651647, 2012;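 active means GFP/RFP ratio change of at least 30% with cell ATP level not reduced by more than half and red fluorescence within 50% of control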
#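 Read-out: GFP/RFP fluorescence ratio; Test system: RFP-PRO-GFP reporter HT1080 cells; Compound dosing: single-point 20 µM compound, 1% DMSO; Times: overnight compound exposure at 37 °C.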
# * = called active by the depositor; ? = inconclusive; / = not tested or not shown; + = active, no number. Rows were chosen to be rich in hits. Some 1.7% of all compounds tested hit in one or more screens of this group. Unless noted, how the calls were made is not given here.
SMILES,MLLE-PAM2 inh,SKN-1 inh,eIF4H inh,PABP FP inh,MT1-MMP act inh
O=C(c1cnn2c(C(F)(F)F)cc(-c3ccco3)nc12)N1CCCCCC1,3,-3,1,-6,2
O=C(CSc1n[nH]c(=O)n1C1CC1)c1c[nH]c2ccccc12,0,5,/,/,0
COc1cc(C(=O)NC2=NCCS2)ccc1OCc1c(C)noc1C,42*,5,-5,2,-2
CN1CCC(OC(=O)c2cccc(Cl)c2)CC1,3,9,9,5,-4
CCN(CC)c1ccc(-c2n[nH]c(=S)n2-c2ccccc2)cc1,5,6,3.4*,75,-8
CC(=O)Nc1ccc2c(c1)nc1n2CCN(C2CCCCC2)C1,6,4,0,16,-3
Cn1c(=O)oc2cc(S(=O)(=O)NCc3ccncc3)ccc21,4,7,72*,67*,-19
Cc1ccc(NC(=O)COc2ccc(Br)cc2CO)cc1S(=O)(=O)N1CCOCC1,2,41*,/,/,2
CC(C=CC(O)=C1C(=O)CNC1=O)=C[C@@H](C)C1OC2(C)OC(C(=O)C3O[C@@]32C)C1C (stereo not given in full),/,13,/,/,1
CCOc1ncnc2c1sc1nc3c(cc12)COC(C)(C)C3,-2,11,/,/,1
Cc1ccc(CNC(=O)CCS(=O)(=O)c2ccc(Br)cc2)cc1,-10,1,88,11,-3
c1cnc2ccc(C(c3nnnn3C3CCCC3)N3CCN(c4nc5ccccc5s4)CC3)cc2c1 (stereo not given),-7,-26,+,51*,/
CCCC[n+]1ccn(-c2nc3c([N+](=O)[O-])cccc3n2C)c1,-124,21,/,/,-1
Cc1cc2nc(-c3cccc(NC(=O)c4ccc(Br)o4)c3)oc2cc1C,4,1,+,86*,7
CCC(C)(C)n1nnnc1CN(Cc1ccco1)Cc1cc2cc3c(cc2[nH]c1=O)OCO3,40*,11,-3,48,-3
O=C1CCC(=O)N1c1ccc(-c2nc3ccccc3s2)cc1,2,-5,61*,0,-7
CC(=O)c1cccc(NC(=O)CCc2nnc3ccc(N4CCOCC4)nn23)c1,3,-3,-2,-5,4
Cc1ccc(C(=O)O)cc1-c1ccc(C=C2C(=O)c3ccccc3C2=O)o1,-159,20,28,13,-2
CCN(CC)Cc1ccc(NC(=O)c2sc3cc(Cl)ccc3c2Cl)cc1,0,51*,-2,-16,-2
CC1CCCC(C)N1C(=O)Cn1nnc(-c2ccc([N+](=O)[O-])cc2)n1 (stereo not given),4,0,0,8,6
Fc1ccc2cc(-c3ccccc3)ncc2c1,-2,40*,/,/,0
COc1ccc(-c2oc3ccc(-c4ccc5c(c4)OCO5)cc3c2C#CC2(O)CCCCC2)cc1,-3,-11,/,/,15
CC(/C=N/Nc1ccc2nncn2n1)=C\c1ccccc1,3,6,-8,-8,0
O=C(NC(=S)Nc1ccccc1)c1csnn1,37*,3,2,14,1
COc1cccc(CNC(=O)c2cccc(S(=O)(=O)N3CCN(C)CC3)c2)c1,-142,3,-5,29,-8
SMILES,MLLE-PAM2 inh,SKN-1 inh,eIF4H inh,PABP FP inh,MT1-MMP act inh
C=CCc1c(C)nc(SCc2ccccc2)[nH]c1=O,-3,19,5,11,0
CCCCNC(=O)c1ccc2nc(CC)c(N(C)Cc3ccc(OC)cc3)n2c1,-1,11,/,/,-2
O=[N+]([O-])c1ccc(C2Nc3cccc4cccc(c34)N2)cc1,6,10,97*,87*,9
Cc1ccccc1-n1c(SCC(=O)O)nc2sc3c(c2c1=O)CCCC3,4,36*,6,3,3
Cn1nc(C(=O)N2CCN(S(=O)(=O)c3ccccc3)CC2)c2ccccc2c1=O,-43,38*,-5,0,-5
O=C1c2c(O)cccc2Cc2cccc(O)c21,46*,26,/,/,6
Cc1cc(C)nc(NC(=S)Nc2cccc(F)c2)c1,32,0,-2,5,-1
COc1ccccc1CNC(=O)C1CC(c2ccccc2[N+](=O)[O-])=NO1 (stereo not given),14,3,54,+,0
CCN1C(=O)/C(=C\N(C)C)c2ccccc21,7,-14,4,-2,-1
O=C(COC(=O)Cn1nnc(-c2ccccc2)n1)Nc1cc(F)ccc1F,3,6,/,/,-2
O=C1NC(=O)C(c2ccccc2[N+](=O)[O-])=C1Nc1ccc(O)c(Cl)c1,27,6,67*,40*,-2
O=C(NC(Cc1ccccc1)C(=O)O)/C(=C\c1ccco1)NC(=O)c1ccccc1 (stereo not given),7,5,91*,+,-4
NS(=O)(=O)c1ccc(-c2ccc(/C=C3\C(=O)Nc4ccccc43)o2)cc1,/,/,5,4,/
CC(OC(=O)c1ccc(NC(=O)CC#N)cc1)C(=O)Nc1ccc(Oc2ccccc2)cc1 (stereo not given),-27,6,54*,0,-4
O=C1NN(c2ccccc2)C(=O)/C1=C\c1cccc(OC(=O)c2cccs2)c1,13,4,9,19,2
Cc1ccc(S(=O)(=O)c2cc3ccccc3oc2=O)cc1,-75,8,5,17,0
COc1ccc(S(=O)(=O)Cc2ccc(C(=O)O)o2)cc1,5,21,-15,8,-1
C/C(CC(=O)Nc1ccc(C)c(Cl)c1)=N\NC(=O)Cc1ccccc1,1,-3,-6,-6,0
Cc1ccc(C)c(NC(=O)C(=O)NCC2CCCN2S(=O)(=O)c2cccs2)c1 (stereo not given),-7,12,/,/,0
O=C(N/N=C/c1cc(Br)c(O)c(Br)c1O)c1ccc2c(c1)OCCO2,-25,1,54*,4,4
COc1ccccc1C(=O)O[C@H]1[C@H](Cc2ccccc2)NS(=O)(=O)[C@H]2C[C@@H]3C=C[C@]12O3,-3,13,/,/,2
Cn1sccc1=O,37*,6,/,/,5
O=C1NC(=Nc2ccc(O)cc2)S/C1=C\C=C\c1ccco1,-40,-5,83*,94*,0
CC(=O)C[C@H](O)CC(=O)[C@H]1OC(=O)CCCCCCCCc2ccccc21,8,-3,/,/,-23
COc1ccc(CN(C)S(=O)(=O)c2ccc3c(c2)OCCO3)cc1,-7,6,-7,-10,-1
